Reference: ChEMBL document CHEMBL4610117 (J Med Chem, 2020)
Activity calls are given as the source filed them. The calls are words filed in the database; no cut-off is given here.

Tests used:
SU-DHL-8 [1] = test: Antiproliferative activity against human SUDHL8 cells assessed as reduction in cell viability measured after 4 days by celltiter-glo luminescent assay; assay type: functional, cell-based; settings: SU-DHL-8, 96 h
[2] = Clearance in human hepatocytes at 1 uM measured after 2 to 90 mins by LC-MS/MS analysis; assay type: ADME, cell-based, Hepatocyte
[3] = Clearance in Han-Wistar rat hepatocytes at 1 uM measured after 2 to 90 mins by LC-MS/MS analysis; assay type: ADME, cell-based, Hepatocyte
[4] = Clearance in rat liver microsomes at 1 uM measured after 2 to 60 mins in presence of NADP by LC-MS/MS analysis; assay type: ADME, Microsome
[5] = Apparent half life in Wistar rat at 0.3 to 0.5 mg/kg, iv administered as bolus dose by LC-MS/MS analysis; assay type: ADME, organism-based; settings: in vivo, read-out: t1/2(app) (converted)
[6] = Oral bioavailability in Wistar rat at 0.6 to 1 mg/kg by LC-MS/MS analysis; assay type: ADME, organism-based; settings: in vivo
[7] = Inhibition of PI3K/AKT/mTOR signaling pathway in human MCF7 cells assessed as reduction in AKT phosphorylation at Ser473 residues measured after 30 mins by HTRF assay; settings: MCF7, 0.5 h
[8] = target: DNA-dependent protein kinase catalytic subunit (Homo sapiens, UniProt P78527); test: Inhibition of DNA-PK (unknown origin)
[9] = target: Serine-protein kinase ATM (Homo sapiens, UniProt Q13315); test: Inhibition of N-terminally FLAG-tagged recombinant full-length ATM (unknown origin) expressed in […] cells using biotin-PEG2-SVEPPLSQETFSD as substrate preincubated for 15 mins followed by substrate addition and measured after 90 mins by TR-FRET assay
Procedure, shortened: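 Full-length N-terminal FLAG ATM from HEK293-6E, anti-FLAG purified, typically 15 nM. Compound was pre-bound 15 min at 22 °C in HEPES pH 7.0 buffer with MgCl2, KCl, DTT, BSA and Igepal. The reaction ran with 10 μM ATP and 1 μM peptide (final) for 90 min at 22 °C and was stopped with EDTA, streptavidin-XL665 and Eu anti-phospho-p53(Ser15). […] 11 concentrations, 20 μM–0.07 nM, in duplicate.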

[10] = target: Phosphatidylinositol 4,5-bisphosphate 3-kinase catalytic subunit beta isoform (Homo sapiens, UniProt P42338); test: Inhibition of PI3Kbeta (unknown origin)
[11] = target: Serine/threonine-protein kinase mTOR (Homo sapiens, UniProt P42345); test: Binding affinity to wild-type human partial length mTOR (L1382 to W2549 residues) expressed in mammalian expression system by Kinomescan method
[12] = target: Serine/threonine-protein kinase RIO2 (Homo sapiens, UniProt Q9BVS4); test: Binding affinity to wild-type human partial length RIOK2 (M1 to D313 residues) expressed in mammalian expression system by Kinomescan method
[13] = Maximum oral bioavailability in mouse liver microsomes based well stirred liver model at 1 uM measured after 2 to 60 mins in presence of NADP by LC-MS/MS analysis; assay type: ADME, Microsome; settings: read-out: Fmax
[14] = Protein binding in rat plasma assessed as unbound fraction at 3 uM measured after 7 hrs by LC-MS/MS analysis; assay type: ADME, cell-free
[15] = Clearance in Beagle dog at 0.3 to 0.5 mg/kg, iv administered as bolus dose by LC-MS/MS analysis; assay type: ADME, organism-based, Canis lupus familiaris; settings: in vivo
[16] = Clearance in NMRI mouse at 0.3 to 0.5 mg/kg, iv administered as bolus dose by LC-MS/MS analysis; assay type: ADME, organism-based; settings: in vivo
[17] = Volume of distribution at steady state in NMRI mouse at 0.3 to 0.5 mg/kg, iv administered as bolus dose by LC-MS/MS analysis; assay type: ADME, organism-based; settings: in vivo
[18] = Apparent half life in NMRI mouse at 0.3 to 0.5 mg/kg, iv administered as bolus dose by LC-MS/MS analysis; assay type: ADME, organism-based; settings: in vivo
[19] = Apparent half life in Beagle dog at 0.3 to 0.5 mg/kg, iv administered as bolus dose by LC-MS/MS analysis; assay type: ADME, organism-based, Canis lupus familiaris; settings: in vivo, read-out: t1/2(app) (converted)
[20] = Oral bioavailability in Beagle dog at 0.6 to 1 mg/kg by LC-MS/MS analysis; assay type: ADME, organism-based, Canis lupus familiaris; settings: in vivo
SU-DHL-8 [21] = test: Antitumor activity against human SUDHL8 cells harboring ATM K1964E mutant xenografted in CB-17 mouse assessed as tumor growth at 50 mg/kg, po bid dosed every 3 days followed by 4 days interval relative to control; assay type: functional
Procedure, shortened: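 SU-DHL-8 (ATM K1964E) GCB-DLBCL cell line-derived xenograft in female C.B-17 SCID mice, n = 9/group. Oral dosing at 50 mg/kg b.i.d. on an intermittent schedule of 3 days on/4 days off. Treatment-to-control (T/C) ratio versus vehicle.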

[22] = target: T1, Serine/threonine-protein kinase ATR (Homo sapiens, UniProt Q13535); test: In vivo inhibition of ATR in human SUDHL8 cells harboring ATM K1964E mutant xenografted CB-17 mouse assessed as reduction in ATR phosphorylation at 50 mg/kg, po bid dosed every 3 days followed by 4 days interval; assay type: functional, organism-based
[23] = target: T1, Serine/threonine-protein kinase ATR; test: In vivo inhibition of ATR in human SUDHL8 cells harboring ATM K1964E mutant xenografted CB-17 mouse assessed as change in pH2AX level at 50 mg/kg, po bid dosed every 3 days followed by 4 days interval; assay type: functional, organism-based
[24] = Toxicity in NOD/SCID mouse xenografted with human CR5038 cells assessed as body weight loss at 20 mg/kg, po qd dosed every 2 days followed by 5 days interval measured on day 11 to 14 and 28 to 31 in presence of carboplatin relative to control; assay type: organism-based; settings: in vivo
[25] = Toxicity in NOD/SCID mouse xenografted with human CR5038 cells assessed as body weight loss at 20 mg/kg, po qd dosed every 2 days followed by 5 days for 2 weeks and subsequent dosing at 10 mg/kg interval measured on day 11 to 14 and 28 to 31 in presence of carboplatin relative to control; assay type: organism-based; settings: in vivo
[26] = Toxicity in nude mouse xenografted with human SUM149 cells assessed as body weight loss at 20 mg/kg, po bid dosed every 3 days followed by 4 days interval in presence of olaparib relative to control; assay type: organism-based, SUM149PT; settings: in vivo
SUM149PT = test: Antitumor activity against human SUM149 cells xenografted in nude mouse assessed as tumor growth at 20 mg/kg, po bid dosed every 3 days followed by 4 days interval in presence of olaparib relative to control; assay type: functional
Procedure, shortened: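 SUM149 human TNBC xenograft in nude mice, n = 10/group. Oral 20 mg/kg b.i.d., 3 days on/4 days off, combined with olaparib 50 mg/kg q.d. i.p. T/C ratio versus vehicle and the monotherapies; body weight loss was monitored.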

T1 sequence (Q13535 whole entry, looked up): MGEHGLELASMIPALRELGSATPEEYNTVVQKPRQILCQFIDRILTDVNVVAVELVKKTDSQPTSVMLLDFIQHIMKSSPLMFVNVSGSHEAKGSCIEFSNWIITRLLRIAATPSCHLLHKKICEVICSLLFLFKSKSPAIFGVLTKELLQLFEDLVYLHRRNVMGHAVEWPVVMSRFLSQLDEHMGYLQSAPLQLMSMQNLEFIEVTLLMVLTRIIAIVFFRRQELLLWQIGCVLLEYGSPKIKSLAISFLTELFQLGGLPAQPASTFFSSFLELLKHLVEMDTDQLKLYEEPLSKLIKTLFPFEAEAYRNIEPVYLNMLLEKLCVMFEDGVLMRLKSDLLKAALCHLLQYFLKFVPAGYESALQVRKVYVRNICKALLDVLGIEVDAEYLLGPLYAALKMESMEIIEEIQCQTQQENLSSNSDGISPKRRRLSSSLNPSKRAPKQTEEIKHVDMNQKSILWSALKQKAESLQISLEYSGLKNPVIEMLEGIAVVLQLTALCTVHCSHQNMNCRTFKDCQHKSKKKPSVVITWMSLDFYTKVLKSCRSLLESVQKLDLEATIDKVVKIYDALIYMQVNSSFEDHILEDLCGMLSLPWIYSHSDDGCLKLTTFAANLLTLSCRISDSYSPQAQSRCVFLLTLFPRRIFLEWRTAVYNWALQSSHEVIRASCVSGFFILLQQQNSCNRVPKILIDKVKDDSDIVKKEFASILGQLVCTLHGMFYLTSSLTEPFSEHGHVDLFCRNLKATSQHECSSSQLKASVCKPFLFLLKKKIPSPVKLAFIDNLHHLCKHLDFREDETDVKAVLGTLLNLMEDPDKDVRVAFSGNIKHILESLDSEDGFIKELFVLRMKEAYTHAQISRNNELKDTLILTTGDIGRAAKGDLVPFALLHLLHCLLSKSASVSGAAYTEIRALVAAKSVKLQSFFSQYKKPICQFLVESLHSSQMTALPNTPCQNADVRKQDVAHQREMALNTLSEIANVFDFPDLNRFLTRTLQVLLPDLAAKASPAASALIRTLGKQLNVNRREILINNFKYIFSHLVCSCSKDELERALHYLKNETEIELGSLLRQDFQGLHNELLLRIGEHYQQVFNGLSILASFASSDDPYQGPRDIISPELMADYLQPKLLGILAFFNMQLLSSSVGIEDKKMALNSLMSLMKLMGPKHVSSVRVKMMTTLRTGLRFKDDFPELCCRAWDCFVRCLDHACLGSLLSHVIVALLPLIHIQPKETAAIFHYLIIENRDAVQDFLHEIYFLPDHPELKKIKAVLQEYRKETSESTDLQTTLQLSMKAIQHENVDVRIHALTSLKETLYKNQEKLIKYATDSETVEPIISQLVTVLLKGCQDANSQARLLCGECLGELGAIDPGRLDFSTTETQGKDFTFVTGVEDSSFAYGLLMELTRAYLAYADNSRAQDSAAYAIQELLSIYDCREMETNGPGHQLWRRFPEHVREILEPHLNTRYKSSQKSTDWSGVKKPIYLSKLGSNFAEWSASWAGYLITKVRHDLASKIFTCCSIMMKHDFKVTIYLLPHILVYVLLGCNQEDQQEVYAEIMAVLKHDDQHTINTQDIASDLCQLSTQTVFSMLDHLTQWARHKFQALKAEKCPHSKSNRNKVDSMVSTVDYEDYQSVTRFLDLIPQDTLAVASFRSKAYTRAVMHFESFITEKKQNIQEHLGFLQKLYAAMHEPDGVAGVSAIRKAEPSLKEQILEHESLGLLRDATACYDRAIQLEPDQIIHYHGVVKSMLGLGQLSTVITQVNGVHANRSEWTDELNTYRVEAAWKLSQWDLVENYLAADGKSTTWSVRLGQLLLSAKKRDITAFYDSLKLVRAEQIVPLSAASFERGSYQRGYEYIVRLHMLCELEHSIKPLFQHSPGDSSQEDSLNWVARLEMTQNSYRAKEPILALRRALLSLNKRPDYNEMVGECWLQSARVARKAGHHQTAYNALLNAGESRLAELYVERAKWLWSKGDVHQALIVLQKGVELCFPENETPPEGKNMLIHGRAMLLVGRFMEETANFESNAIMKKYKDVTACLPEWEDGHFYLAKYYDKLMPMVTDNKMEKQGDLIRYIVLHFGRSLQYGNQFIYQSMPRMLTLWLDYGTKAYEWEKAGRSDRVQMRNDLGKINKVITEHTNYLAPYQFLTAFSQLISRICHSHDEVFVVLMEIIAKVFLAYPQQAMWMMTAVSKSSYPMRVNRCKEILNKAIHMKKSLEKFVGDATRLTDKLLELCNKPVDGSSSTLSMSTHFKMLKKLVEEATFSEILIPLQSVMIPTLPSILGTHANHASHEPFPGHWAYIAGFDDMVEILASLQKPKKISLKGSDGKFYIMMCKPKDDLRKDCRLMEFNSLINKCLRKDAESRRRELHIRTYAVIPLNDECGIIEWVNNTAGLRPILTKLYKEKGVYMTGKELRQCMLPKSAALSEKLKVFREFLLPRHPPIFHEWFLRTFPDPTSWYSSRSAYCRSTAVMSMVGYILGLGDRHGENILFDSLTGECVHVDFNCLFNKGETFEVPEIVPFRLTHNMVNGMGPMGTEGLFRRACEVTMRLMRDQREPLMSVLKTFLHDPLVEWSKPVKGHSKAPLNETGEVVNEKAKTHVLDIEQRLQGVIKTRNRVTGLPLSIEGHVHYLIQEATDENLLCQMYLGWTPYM
Chain of Serine/threonine-protein kinase RIO2 (Q9BVS4 whole entry, the tested form may be a part): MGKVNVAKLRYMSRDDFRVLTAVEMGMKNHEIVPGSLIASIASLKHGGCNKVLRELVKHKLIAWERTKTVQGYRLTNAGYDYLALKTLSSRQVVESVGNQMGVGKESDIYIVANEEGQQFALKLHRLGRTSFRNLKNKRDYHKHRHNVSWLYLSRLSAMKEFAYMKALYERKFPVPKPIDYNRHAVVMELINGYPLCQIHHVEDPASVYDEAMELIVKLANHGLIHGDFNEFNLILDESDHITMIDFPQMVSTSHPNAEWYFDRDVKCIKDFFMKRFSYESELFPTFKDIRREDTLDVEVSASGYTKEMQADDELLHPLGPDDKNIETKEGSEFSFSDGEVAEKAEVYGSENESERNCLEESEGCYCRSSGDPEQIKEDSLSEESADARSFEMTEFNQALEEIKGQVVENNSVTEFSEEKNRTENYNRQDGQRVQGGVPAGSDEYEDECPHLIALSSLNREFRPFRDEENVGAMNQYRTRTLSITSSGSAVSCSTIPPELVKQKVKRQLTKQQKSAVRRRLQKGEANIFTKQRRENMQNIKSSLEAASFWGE
Chain of Phosphatidylinositol 4,5-bisphosphate 3-kinase catalytic subunit beta isoform (P42338 whole entry, the tested form may be a part, canonical isoform): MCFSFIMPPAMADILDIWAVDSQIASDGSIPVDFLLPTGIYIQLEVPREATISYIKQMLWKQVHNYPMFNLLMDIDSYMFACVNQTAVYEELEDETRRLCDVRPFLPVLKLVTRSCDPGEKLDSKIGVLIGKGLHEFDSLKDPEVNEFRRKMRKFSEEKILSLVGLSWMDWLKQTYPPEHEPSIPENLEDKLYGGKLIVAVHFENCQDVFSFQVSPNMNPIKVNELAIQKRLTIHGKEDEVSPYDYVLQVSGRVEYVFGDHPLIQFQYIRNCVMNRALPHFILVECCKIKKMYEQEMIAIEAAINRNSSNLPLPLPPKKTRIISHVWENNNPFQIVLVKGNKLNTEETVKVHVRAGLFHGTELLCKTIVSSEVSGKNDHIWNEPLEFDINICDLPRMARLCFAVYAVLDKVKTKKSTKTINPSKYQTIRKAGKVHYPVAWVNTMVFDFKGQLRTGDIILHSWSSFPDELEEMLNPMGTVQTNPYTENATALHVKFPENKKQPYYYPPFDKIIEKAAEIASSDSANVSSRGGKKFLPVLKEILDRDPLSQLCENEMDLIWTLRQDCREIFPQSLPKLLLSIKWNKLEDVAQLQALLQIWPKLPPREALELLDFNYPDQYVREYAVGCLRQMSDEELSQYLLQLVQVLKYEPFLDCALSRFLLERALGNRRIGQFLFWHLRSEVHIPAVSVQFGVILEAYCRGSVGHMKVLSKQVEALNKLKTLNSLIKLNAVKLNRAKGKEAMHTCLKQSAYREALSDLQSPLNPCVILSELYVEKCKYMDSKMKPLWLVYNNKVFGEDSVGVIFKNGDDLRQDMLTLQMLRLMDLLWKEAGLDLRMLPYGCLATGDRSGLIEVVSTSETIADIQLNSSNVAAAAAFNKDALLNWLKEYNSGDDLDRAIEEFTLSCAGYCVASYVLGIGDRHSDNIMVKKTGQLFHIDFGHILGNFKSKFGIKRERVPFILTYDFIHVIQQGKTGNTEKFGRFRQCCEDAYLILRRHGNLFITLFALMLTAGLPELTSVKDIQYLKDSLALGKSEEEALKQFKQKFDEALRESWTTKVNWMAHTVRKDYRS

C[C@@H]1COCCN1c1cc(-c2ccnn2C)c2ccnc(-c3ccn[nH]3)c2n1 [ELIMUSERTIB]
IC50 (SU-DHL-8 [1]): 9 nM
CLH [2]: 6.83 mL/min/kg
CLH [3]: 12.3 mL/min/kg
CLH [4]: 8.67 mL/min/kg
half-life [5]: 1.3 h
bioavailability [6]: 87%
IC50 [7]: 35 nM
IC50 [8]: 332 nM
IC50 [9]: 1420 nM
IC50 [10]: 3270 nM
Kd [11]: 24 nM
Kd [12]: 660 nM
Fh at 1 µM [13]: 44%
fraction unbound at 7 h, 3 µM [14]: 0.17
clearance [15]: 13.2 mL/min/kg
CL [16]: 58.3 mL/min/kg
Vdss [17]: 8.8 L/kg
t1/2(app) [18]: 0.17 h
half-life [19]: 1 h
bioavailability [20]: 51%
T/C (SU-DHL-8 [21]): -0.03
inhibition [22]: Active
inhibition [23]: Active
Activity [24]: 11 to 15%
Activity [25]: < 10%
Activity [26]: < 10%
T/C (SUM149PT): -0.06
